Source: PubChem BioAssay
TAG inh – inhibitors of triacylglycerol accumulation; H9c2 cells, Nile Red lipid (TAG) fluorescence; cells loaded with 200 µM oleic acid; inhibition, % at 12.5 µM; 230,000 tested, 0.66% active;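 active = pattern-corrected inhibition of lipid staining of at least 50% with the nuclear-stain viability signal not falling by more than 50%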;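 note: 0% = DMSO wells and 100% = triacsin C control wells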
Beta apoptosis – beta cell apoptosis inhibition; INS-1E cytokine-induced death, ATP luminescence, 48 h; percent of positive-control rescue, neutral wells zero; protection from apoptosis, % (no concentration beside the values); 300,000 tested, 0.8% active;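 active = Every replicate reaches about 75%, or at least half do and their mean reaches it too, limit read from the data; inconclusive = At least half of replicates reach the limit but their mean does not; inactive = Under half of replicates reach the limit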;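 note: 0% = cytokine-treated negative control wells and 100% = positive control rescue; higher means more ATP so stronger rescue from cytokine killing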
CSC inhib – blocks cancer stem cells; cancer stem cell-like cells viability, luminescence; 300,000 tested, 1.1% active; AID 2717; inhibition, % at 7.5 µM; in the data active = inhibition above about 75%; inconclusive = no clear call, values can overlap the other calls; tested in HMLE shEcad cells
T cruzi inh – T. cruzi replication inhibition; 300,000 tested, 1.4% active; T. cruzi beta-gal in NIH3T3, luminescence, 90 h; inhibition, % (test concentration not listed);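 active = mean inhibition across valid replicates above about 55%, limit read from the data; inconclusive = mean below that limit but half or more replicates reach it; inactive = mean below it, under half of replicates reach it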;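 note: signal also drops with host cell toxicity which is not excluded here; 0% = plate median of DMSO wells and 100% = zero luminescence signal; higher percent means less beta-gal luminescence so fewer parasites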
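System: Mouse NIH/3T3 fibroblasts infected with β-gal-expressing T. cruzi Tulahuen C4 | Quantity: NIH/3T3 cells, 5,000 per well | Reagent: 5000 reporter trypomastigotes per well | Dosing: Compound pinned at 50 nL/well, DMSO | Schedule: 3 h host attachment, then at least 90 h co-culture | Detection: GalScreen luminescence, 60 min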
Calb FLC – C. albicans growth modulation with fluconazole. growth inhibition, % (test concentration not listed). C. albicans CaCi-2 + fluconazole, Alamar Blue growth, 48 h. 300,000 tested, 0.57% active. AID 1979;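 active = growth inhibition above about 58% in most replicates, limit read from the data, passing the limit was not always enough; inconclusive = exactly half the replicates above a set limit; inactive = most replicates below a set limit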;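 note: all wells also contain fluconazole at 8 µg/ml as a sub-toxic cotreatment; 0% = median of DMSO wells and 100% = median of geldanamycin control wells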
Bfl-1 A1 inh – inhibitors of the anti-apoptotic protein A1, read as caspase activation | MEF A1-2A-BIM cells, Caspase-Glo 3/7 luminescence, 3 h; percent of clofoctol response, vehicle zero | caspase activation, % (no concentration beside the values) | 330,000 tested, 0.066% active | AID 2462;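 active = over half of replicate activation scores above 10%, or exactly half above 10 with the replicate mean above 10; inconclusive = replicate mean below 10 yet half the replicates above 10; inactive = over half of replicates below 10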
Active calls of the source: *; u = inconclusive; x = no result shown. Hits are enriched below; roughly 3.1% of the tested compounds scored in any of these assays.

SMILES	TAG inh	Beta apoptosis	CSC inhib	T cruzi inh	Calb FLC	Bfl-1 A1 inh
COc1ccc([N+](=O)[O-])cc1NCc1c(F)cccc1F	6	x	x	x	x	x
Oc1c(Br)cc(Br)cc1/C=N/NC(=S)N[C@H]1CC2C=CC1C2 (stereo not given in full)	0	73	102*	-19	-8	0
Nc1ccn(CC(=O)NCc2ccc3[nH]ccc3c2)c(=O)n1	7	-2	-5	x	x	1
COc1ccc(N(C)C(=O)CN(C)S(=O)(=O)c2ccc3c(c2)c(=O)n(C)c(=O)n3C)c(OC)c1	x	-5	-10	11	4	1
Cc1ccccc1[C@@H](NC(=O)OC(C)(C)C)C(=O)OC(C)(C)C	-23	3	-16	x	x	-1
COc1ccc(NC(=O)CC2C(=O)N(CCc3ccccc3)C(=S)N2Cc2cccnc2)cc1 (stereo not given)	x	7	21	63*	2	0
O=C(c1ccccc1)c1coc(-c2ccccc2)c1	13	x	x	x	x	x
C=CCCc1ccc(C#N)c(SCc2c(C(=O)OCC)c3cc(OC(C)=O)c(Br)cc3n2C)n1	x	110*	1	28	-21	0
O=C(CCC1CCCN(Cc2ccncc2)C1)NCc1ccc(F)c(F)c1 (stereo not given)	-5	x	31	56*	-8	1
O=C1CC(c2ccc(Cl)c([N+](=O)[O-])c2)c2ccc3ccccc3c2N1 (stereo not given)	x	18	0	46	11	0
C/C(=N\NC(=O)c1ccccn1)c1ccc(Cl)cc1	0	4	0	0	3	-8
Cc1onc(-c2ccccc2)c1C(=O)O/N=C(\N)c1ccc([N+](=O)[O-])o1	8	3	17	45	2	0
Cc1ccc(OCC(=O)OCC(=O)NC2CC2)cc1C	-8	-1	2	x	x	-1
CC(C)[C@H](NC(=O)N1CCn2c1nc1ccccc12)C(=O)N1CCCCC1	x	-4	8	-2	-4	1
Cc1nc(N)nc(N)c1/C=C/C(C)(C)c1ccc(Cl)cc1	0	x	x	60*	-12	x
Cc1cc(N/N=C/c2ccccc2Cl)nc(NCc2ccccc2)n1	x	35	94*	31	2	-1
COc1cccc(C2c3cc4c(cc3OC(N3CCOCC3)C2C)OCO4)c1O (stereo not given)	-8	x	x	x	x	x
Nc1c(N(CCC2=CCCCC2)C(=O)CCCOc2ccccc2)c(=O)[nH]c(=O)n1Cc1ccccc1	-3	-9	-10	16	-6	1
CC(=O)Nc1ccc(Oc2ncccn2)cc1	x	x	x	x	5	0
Cc1ccc(-c2csc3ncn(CC(=O)NCC(c4ccco4)N4CCCC4)c(=O)c23)cc1 (stereo not given)	-4	-1	-13	x	x	1
O=C1C[C@@H]2c3c(cccc3CN1Cc1ccc(Cl)cc1)C[C@@H](O)[C@H]2O	17	x	x	x	x	x
O=C(NNC(=O)c1ccccc1O)c1ccc(Cl)c(S(=O)(=O)N2CCc3ccccc32)c1	-26	83*	10	6	10	1
Nc1ncc2c(n1)-c1cc(Cl)ccc1SC2	-10	-6	-4	72*	15	-1
O=C(CCS(=O)(=O)c1ccccc1)Nc1nc2cc3c(cc2s1)OCO3	-9	-4	32	2	67	-1
Cc1ccc(-c2cc([C@H]3[C@@H]4C=CCC[C@@]4(C)C(=O)N3Cc3ccccc3)ccc2F)cc1	-18	-3	111*	14	-13	-1
SMILES	TAG inh	Beta apoptosis	CSC inhib	T cruzi inh	Calb FLC	Bfl-1 A1 inh
CCOc1ccccc1N(C)S(=O)(=O)c1ccc2c(c1)N(C(C)=O)CCO2	x	-8	4	6	1	0
O=C(N=Nc1c(O)[nH]c2ccc([N+](=O)[O-])cc12)c1cc(-c2ccccc2Cl)nc2ccccc12	2	29	9	-26	x	48*
CC1=NN(c2ccccc2)C(=O)C1C=Nc1ccc(N(C)C)cc1 (stereo not given)	-5	10	86*	30	1	0
CCN1CCN(c2ccc(S(=O)(=O)N3CCOCC3)cc2NC(=O)CCSC)CC1	13	-1	x	x	x	2
CCCCCNCc1ccc(Cl)cc1	8	0	x	11	-2	-1
Cc1cc(C)cc(NC(=O)CSc2ccc(-c3ccccn3)nn2)c1	-12	24	96*	34	1	1
Cc1ccc(C(C)(C)C)c(OCCN2CCCC2)c1	x	-1	7	42	-29	0
CC(=O)OC[C@]12CC[C@H]3[C@@](C)(CC[C@H]4C(C)(C)CCC[C@]34C)[C@@H]1C[C@H](C1=CC(=O)O[C@H]1OC(C)=O)O2	x	10	107*	x	x	62*
Cc1cc(C(C)(C)CC(C)(C)C)ccc1OCCOCC[N+](C)(C)Cc1ccccc1	120	100*	118*	x	x	1
CC(=O)NCCC(=O)Nc1cc(S(=O)(=O)N2CCCCC2)ccc1N1CCN(C)CC1	7	-1	-6	76*	5	0
CN(C)CCNC(=O)c1cc(Sc2ccc(F)cc2)nc2ccccc12	x	1	6	65*	-27	0
O=C(NCc1nnc(SCC(=O)N2CCOCC2)o1)c1c(F)cccc1F	-15	-3	-5	-2	2	0
CCOC(=O)C(=O)N(C)c1c(CC)nc2c(OCc3cc(Cl)cc(Cl)c3)cccn12	9	x	x	x	x	x
COC(=O)NC(=S)Nc1ccc(Oc2ccc(Cl)cc2)c(Cl)c1	x	x	x	74*	59	0
O=C(NC(c1ccc(Cl)cc1)c1cc(Cl)c2cccnc2c1O)c1cccnc1 (stereo not given)	x	96*	113*	58*	84*	0
CN(C)c1nc(NCc2ccccc2)nc(SCC(=O)Nc2ccc(Cl)c(Cl)c2)n1	x	1	-7	55*	-21	0
COc1ccc(-c2nc(Cn3c(SCc4ccc(C)cc4)nc4ccncc43)c(C)o2)cc1OC	5	0	12	48	-12	1
CCCCCCc1nc(C(N)=O)c2[nH]c(=O)n(-c3ccccc3F)c2n1	x	-2	-11	2	1	0
Cc1ccc(NC2CCCN(C(=O)CSc3ccccn3)C2)cc1C (stereo not given)	7	-2	4	6	-1	0
O=C(c1ccc([N+](=O)[O-])s1)N1CCN(c2cccc(Cl)c2)CC1	x	92*	37	47	12	0
Cn1c(O)c(N=NC(=O)c2cc(-c3cccs3)nc3ccccc23)c2ccccc21	x	24	x	13	-1	-1
CCCCn1c(=O)[nH]c(=O)c2c1nc(-c1ccc(-c3ccccc3Br)o1)n2CC	x	5	-8	3	104*	0
O=S(=O)(c1cccs1)N1CCN(CC(O)COc2cc(Cl)ccc2Cl)CC1 (stereo not given)	-18	83*	22	x	x	0
